Scp1 inh: inhibitors of human Scp-1 phosphatase. Q9GZU7. Recombinant Scp1, phosphopeptide, malachite green phosphate absorbance. 340,000 compounds, 0.88% hits. inhibition, % at 20 µM. AID 493091;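 active = inhibition above about 50% at 20 µM, limit read from the data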
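Material: truncated SCP-1 phosphatase (76-261aa) / Buffer or medium: 50 mM Tris acetate pH 5.5, 0.005% Tween-20, 10 mM MgCl2 / Compound dosing: one concentration, 20 µM, with 1.0% DMSO / Incubation: 45 min room-temperature reaction, 5 min colour, 30 min stabiliser / Detection: colorimetric free-phosphate detection, absorbance 630 nm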
LMPTP inh: LMPTP (human) inhibition | P24666 | 360,000 compounds, 0.22% hits | recombinant LMPTP-A, OMFP fluorogenic substrate, fluorescence intensity | inhibition, % at 20 µM;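 active = compounds that cut the enzyme signal by at least half of the control window in the single-dose screen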
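Material: LMPTP-A; amount: 0.625 nM enzyme; doses: single 20 µM dose; times: reaction 50 min, room temperature, dark; technique: fluorescence intensity of OMFP turnover product; benchmarks: no-enzyme and uninhibited controls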
GRK2 inh: blocks RNA aptamer binding to human GRK2; P25098; bead flow cytometry, FAM-aptamer displacement from GRK2; inhibition of aptamer binding, % at 10 µM; 330,000 compounds, 0.59% hits;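 active = inhibition of aptamer binding above 40%, roughly 3 SD of noise, on plates passing a quality check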;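 also: median bead fluorescence of bound FAM aptamer so fluorescent compounds give negative values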
STEP inh: STEP (human) phosphatase inhibition; P54829; recombinant STEP, OMFP fluorogenic substrate, fluorescence; inhibition, % at 20 µM; 360,000 compounds, 0.25% hits;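 active = inhibition at 20 µM, scaled per plate between control wells, above about 37%, limit read from the data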
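Material: STEP (striatal-enriched tyrosine phosphatase) enzyme, cell-free; Compound dosing: 20 µM single dose in 1% DMSO; Technique: fluorescence read at 480 nm ex / 540 nm em; Times: reaction 20 min, ambient temperature; Medium: 50 mM Bis-Tris pH 6.0 with 2.5 mM DTT and 0.005% Tween 20; Also added: OMFP at 25 µM.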
DNMT1 inh: inhibitors of human DNMT1; P26358; DNMT1 molecular beacon, Hinp1I cleavage, fluorescence; inhibition (reported as % activation of signal), % at 10 µM; 360,000 compounds, 0.83% hits; in the data active = inhibition above about 50%
Target sequence (P26358 504-1616 limits assumed): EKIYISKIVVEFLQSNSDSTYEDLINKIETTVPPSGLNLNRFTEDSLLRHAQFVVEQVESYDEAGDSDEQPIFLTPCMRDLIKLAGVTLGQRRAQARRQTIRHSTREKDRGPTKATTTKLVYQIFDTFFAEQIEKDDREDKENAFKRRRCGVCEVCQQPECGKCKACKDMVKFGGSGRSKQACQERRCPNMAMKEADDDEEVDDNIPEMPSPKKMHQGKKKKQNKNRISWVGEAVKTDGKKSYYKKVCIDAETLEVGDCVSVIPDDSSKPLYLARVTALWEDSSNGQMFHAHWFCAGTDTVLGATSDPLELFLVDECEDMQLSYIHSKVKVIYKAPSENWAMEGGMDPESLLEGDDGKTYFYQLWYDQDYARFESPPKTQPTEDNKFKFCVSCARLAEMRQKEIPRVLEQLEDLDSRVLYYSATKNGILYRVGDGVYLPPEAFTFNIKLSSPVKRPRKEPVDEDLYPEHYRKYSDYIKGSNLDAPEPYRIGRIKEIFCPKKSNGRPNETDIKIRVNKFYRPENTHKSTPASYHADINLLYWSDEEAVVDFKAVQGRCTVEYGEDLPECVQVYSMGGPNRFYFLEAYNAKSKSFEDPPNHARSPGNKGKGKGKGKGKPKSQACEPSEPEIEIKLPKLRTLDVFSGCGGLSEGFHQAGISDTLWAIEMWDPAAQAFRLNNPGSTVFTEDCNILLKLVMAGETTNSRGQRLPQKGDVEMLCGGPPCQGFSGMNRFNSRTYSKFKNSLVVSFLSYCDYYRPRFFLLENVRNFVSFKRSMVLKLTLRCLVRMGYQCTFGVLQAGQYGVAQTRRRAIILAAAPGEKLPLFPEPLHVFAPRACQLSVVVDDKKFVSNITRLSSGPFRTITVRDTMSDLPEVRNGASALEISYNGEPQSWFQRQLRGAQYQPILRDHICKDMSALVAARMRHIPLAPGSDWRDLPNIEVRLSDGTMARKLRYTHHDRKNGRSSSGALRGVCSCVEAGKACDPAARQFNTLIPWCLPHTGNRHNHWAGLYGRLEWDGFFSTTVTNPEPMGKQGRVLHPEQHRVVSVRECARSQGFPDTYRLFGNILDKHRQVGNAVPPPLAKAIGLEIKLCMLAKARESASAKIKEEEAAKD
SUMO1 PPI mod: alters human SUMO1 binding to SIM partners | P63165 | 360,000 compounds, 0.33% hits | SUMO1 binding to a labelled peptide, TR-FRET, 1 h | inhibition, % at 20 µM; in the data active = inhibition above about 37%
GRK2 CP1: confirmation of human GRK2 inhibitors displacing RNA aptamer; bead-bound GRK2, FAM-aptamer displacement, flow cytometry; shares compounds with GRK2 inh; 2,000 compounds, 4% hits; aptamer displacement, % at 10 µM; AID 504451;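 active = aptamer displacement above 40%, near three times the noise of non-fluorescent compounds, on plates passing quality checks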;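 also: negative values mostly reflect intrinsic compound fluorescence rather than true enhancement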
Aptamer quench: quenches fluorescent RNA aptamer, GRK2 hit artifact. fluorescence change (kMESF span), kMESF (test concentration not listed). shares compounds with GRK2 inh. Fluorescent RNA aptamer beads, quenching, flow cytometry; active compounds read high. 110 tested, under 10 active;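 active = compounds whose bead fluorescence drops by more than 37 kMESF across the dose range, marking them as dye quenchers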
Aptamer quench SP: aptamer fluorescence quenching in GRK2 counter-screen | fluorescence response (% of DMSO), % at 10 µM | shares compounds with GRK2 inh | 2,000 tested, under 10 active | AID 504580 | Carboxyfluorescein RNA aptamer on beads, flow cytometry quenching; active compounds read low;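 active = compounds that quench the bead-bound fluorescent RNA probe, cutting fluorescence to under half of the solvent control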;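 also: counterscreen run without GRK2 so only probe quenching by compound is measured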
GRK2 CP2: confirmation of human GRK2 inhibitors binding RNA aptamer site; bead-bound GRK2, FAM-aptamer displacement, flow cytometry; shares compounds with GRK2 inh; 360 tested, under 10 active; inhibition of aptamer binding, % at 10 µM; AID 504782;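 active = inhibition of aptamer binding above 40%, about triple the noise seen with nonglowing compounds, on plates passing quality control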;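 also: negative values mostly come from compounds that fluoresce themselves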
FAM quench SP: aptamer fluorescence quenching in GRK2 counter-screen | shares compounds with GRK2 inh | carboxyfluorescein RNA aptamer beads, flow cytometry quenching; active compounds read low | fluorescence response vs DMSO, % at 10 µM | 360 tested, under 10 active | AID 588494;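 active = response vs DMSO under 50%, meaning signal dropped by over half, treated as fluorescence quencher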;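 also: labelled aptamer on streptavidin beads without GRK2 as a quench counter-screen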
FAM quench DR: aptamer fluorescence quenching in GRK2 powder counter-screen. 35 tested, under 10 active. fluorescence ratio to DMSO, % at 11.1 µM. Bead-bound FAM RNA aptamer fluorescence quenching, flow cytometry; active compounds read low. shares compounds with GRK2 inh;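 active = compounds that dim the fluorescent label, raw bead signal shifting by over 33 units between lowest and highest dose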
Of the large screens only hits and unclear results are named; the others gave an inactive call (follow-up assays come after a bar, where shown). In the library only some 2.1% were active in any assay of this set; here they are far more common.

CCOc1ccccc1OCCCC(=O)OCC(=O)Nc1cccc(Cl)c1	GRK2 inh 81.0 | GRK2 CP1 inactive | Aptamer quench SP inactive
CC(=O)CSc1nsc(SCC(C)=O)c1C#N	none
CCCCCCCCN1C(=O)[C@H](CC(=O)N2CCN(C(=O)OCC)CC2)C[C@@]2(C(=O)OC)CC(C)(C)CC=C12	none (no result: Scp1 inh, GRK2 inh, STEP inh, DNMT1 inh)
CCCS(=O)(=O)NC(=O)C1(C)CCN(C(=O)c2cc(C(C)(C)C)nn2C)C1 (centres undefined)	none (no result: Scp1 inh, GRK2 inh)
Cc1ccc(C(=O)Nc2cccc(C(F)(F)F)c2)cc1NC(=O)c1csc(-c2ccncc2)n1	none | GRK2 CP1 inactive | Aptamer quench SP inactive
Nc1c(C(=O)NCc2cccs2)nnn1CC(=O)Nc1cccc(Cl)c1	GRK2 inh 42 | GRK2 CP2 inactive | FAM quench SP inactive
Cc1ccc(S(=O)(=O)C2(C(=O)NC3CCCC3)CC2)cc1	none | GRK2 CP2 inactive | FAM quench SP inactive
O=c1[nH]ncc2c3ccccc3n(Cc3ccccc3)c12	none
O=C1NC[C@H](Cc2ccc(O)cc2)N(C[C@@H]2CCCN2C[C@H](Cc2ccc(O)cc2)N2C[C@H](Cc3ccccc3)N(CCc3ccccc3)C(=O)C2=O)C1=O	none (no result: Scp1 inh, GRK2 inh, STEP inh, DNMT1 inh)
COCCCn1c(SCC(=O)NCc2ccco2)nc2sc3c(c2c1=O)CCC3	none | GRK2 CP2 inactive | FAM quench SP inactive
COc1ccc(-c2nc3ccccc3c(=O)n2CC(C)C)cc1	GRK2 inh 98 | GRK2 CP1 inactive | Aptamer quench SP inactive
COc1cc(-c2nc(-c3ccc(NC(=O)c4ccc(Br)o4)cc3)no2)cc(OC)c1OC	GRK2 inh 82 | GRK2 CP1 inactive | Aptamer quench SP inactive
COc1ccc(C2CC(c3cccs3)=NN2C(=O)CCCC(=O)O)cc1OC (centres undefined)	none (no result: Scp1 inh, GRK2 inh)
O=C(COC(=O)C1(c2ccc(Cl)cc2)CCCC1)NCc1ccco1	none | GRK2 CP1 inactive | Aptamer quench SP inactive
c1ccc2cc(OCCOCCOc3ccc4ccccc4c3)ccc2c1	GRK2 inh 55 | GRK2 CP1 inactive | Aptamer quench SP inactive
CC1(C)CC(=O)C2=C(C1)NC(=O)NC2c1ccccc1 (centres undefined)	GRK2 inh 47.0 | GRK2 CP1 inactive | Aptamer quench SP inactive
Cc1ccc(F)c(C2C3C=CCC(c4cccc(-c5ccc(N(C)C)cc5)c4)C3C(=O)N2Cc2ccccc2)c1 (centres undefined)	none | GRK2 CP1 inactive | Aptamer quench SP inactive
CC(=O)c1cccc(NC(=O)CSCc2ccccc2)c1	GRK2 inh 43 | GRK2 CP1 inactive | Aptamer quench SP inactive
O=C(O)c1cccc(-c2ccc(/C=N/Nc3ccc([N+](=O)[O-])cc3)o2)c1	none
COc1ccc(CCNC(=O)CCS(=O)(=O)c2ccc(Br)cc2)cc1OC	none | GRK2 CP1 inactive | Aptamer quench inactive | Aptamer quench SP inactive | FAM quench DR inactive
CCN1/C(=C/C(C)=C/c2sc3ccccc3[n+]2CC)Sc2ccccc21	LMPTP inh 74.3, GRK2 inh 100.0 | GRK2 CP1 99.4 | Aptamer quench inactive | Aptamer quench SP inactive
CNC(=O)c1[nH]cnc1C(=O)Nc1cccc(Cl)c1	GRK2 inh 91 | GRK2 CP1 93 | Aptamer quench inactive | Aptamer quench SP inactive
Cc1ccnc(NC(=O)COC(=O)c2ccc(F)cc2F)n1	none | GRK2 CP1 inactive | Aptamer quench SP inactive
COCc1c(C(=O)NCCc2ccc(OC(F)F)cc2)oc2ccccc12	none
